# ChEMBL document CHEMBL1158613, “Novel trivalent anti-influenza reagent” (Bioorg Med Chem Lett, 2010)
# Activity calls are given as the source filed them. The calls are words filed in the database; no cut-off is given here.
# Experiments:
# [1] = Aqueous solubility of the compound; format: physicochemical; settings: buffer
# [2] = system: Influenza A virus; test: Antiviral activity against Influenza A/PR/8/1934 (H1N1) infected in MDCK cells assessed as of viral plaque formation at 4 degC relative to control; format: functional, A/Puerto Rico/8/1934(H1N1)
# Method in brief: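 Plaque reduction assay in MDCK cells infected with A/PR/8/1934 (H1N1), with compound at 400 μM during virus adsorption at 4 °C. Plaques were counted and expressed as a percentage of the virus-only control. Uninoculated cells served as the no-virus control. Single concentration only, with no dose range.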
# [3] = system: Influenza A virus; test: Antiviral activity against Influenza A/PR/8/1934 (H1N1) infected in MDCK cells assessed as viral plaque formation at 35 degC relative to control; format: functional, A/Puerto Rico/8/1934(H1N1)
# Method in brief: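 Plaque reduction assay in MDCK cells with A/PR/8/1934 (H1N1), with compound at 400 μM present during virus adsorption at 35 °C. The plaque count is given as a percentage of plaques in the virus-only control, and uninoculated cells were the blank. A single concentration was tested.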
# [4] = system: Influenza A virus; test: Inhibition of Influenza A/PR/8/1934 (H1N1)-induced hemagglutinination of chicken RBC; format: functional, organism-based; settings: A/Puerto Rico/8/1934(H1N1)
smiles,measurement,setting,value
CC(=O)N[C@H]1[C@@H]([C@@H](O)[C@H](O)CO)O[C@](O[C@H]2[C@@H](O)[C@@H](CO)O[C@@H](O[C@H]3[C@@H](O)[C@@H](O)[C@H](OCCCCCCNC(=O)CCC(N)C(=O)NCCOCCOCCOc4ccc(C(c5ccc(OCCOCCOCCNC(=O)C(N)CCC(=O)NCCCCCCO[C@@H]6O[C@H](CO)[C@@H](O[C@@H]7O[C@H](CO)[C@H](O)[C@H](O[C@@]8(C(=O)O)C[C@H](O)[C@@H](NC(C)=O)[C@@H]([C@@H](O)[C@H](O)CO)O8)[C@H]7O)[C@@H](O)[C@H]6O)cc5)c5ccc(OCCOCCOCCNC(=O)C(N)CCC(=O)NCCCCCCO[C@@H]6O[C@H](CO)[C@@H](O[C@@H]7O[C@H](CO)[C@H](O)[C@H](O[C@@]8(C(=O)O)C[C@H](O)[C@@H](NC(C)=O)[C@@H]([C@@H](O)[C@H](O)CO)O8)[C@H]7O)[C@@H](O)[C@H]6O)cc5)cc4)O[C@@H]3CO)[C@@H]2O)(C(=O)O)C[C@@H]1O (some centres undefined),solubility,[1],Soluble
same,Activity,[2],15.5%
same,Activity,[3],45.6%
same,inhibition,[4],inactive
NC(CCC(=O)NCCCCCCO[C@@H]1O[C@H](CO)[C@@H](O[C@@H]2O[C@H](CO)[C@H](O)[C@H](O)[C@H]2O)[C@@H](O)[C@H]1O)C(=O)NCCOCCOCCOc1ccc(C(c2ccc(OCCOCCOCCNC(=O)C(N)CCC(=O)NCCCCCCO[C@@H]3O[C@H](CO)[C@@H](O[C@@H]4O[C@H](CO)[C@H](O)[C@H](O)[C@H]4O)[C@@H](O)[C@H]3O)cc2)c2ccc(OCCOCCOCCNC(=O)C(N)CCC(=O)NCCCCCCO[C@@H]3O[C@H](CO)[C@@H](O[C@@H]4O[C@H](CO)[C@H](O)[C@H](O)[C@H]4O)[C@@H](O)[C@H]3O)cc2)cc1 (some centres undefined),solubility,[1],Soluble
same,Activity,[2],72.4%
same,Activity,[3],77.1%
NC(CCC(=O)NCCCCCCO[C@@H]1O[C@H](CO)[C@@H](O[C@@H]2O[C@H](CO)[C@H](O)[C@H](O)[C@H]2O)[C@@H](O)[C@H]1O)C(=O)NCCOCCOCCC(=O)Nc1ccc(C(c2ccc(NC(=O)CCOCCOCCNC(=O)C(N)CCC(=O)NCCCCCCO[C@@H]3O[C@H](CO)[C@@H](O[C@@H]4O[C@H](CO)[C@H](O)[C@H](O)[C@H]4O)[C@@H](O)[C@H]3O)cc2)c2ccc(NC(=O)CCOCCOCCNC(=O)C(N)CCC(=O)NCCCCCCO[C@@H]3O[C@H](CO)[C@@H](O[C@@H]4O[C@H](CO)[C@H](O)[C@H](O)[C@H]4O)[C@@H](O)[C@H]3O)cc2)cc1 (some centres undefined),solubility,[1],Soluble
same,Activity,[2],100%
same,Activity,[3],100%
CC(=O)N[C@H]1[C@@H]([C@@H](O)[C@H](O)CO)O[C@](O[C@H]2[C@@H](O)[C@@H](CO)O[C@@H](O[C@H]3[C@@H](O)[C@@H](O)[C@H](OCCCCCCNC(=O)CCC(N)C(=O)NCCOCCOCCC(=O)Nc4ccc(C(c5ccc(NC(=O)CCOCCOCCNC(=O)C(N)CCC(=O)NCCCCCCO[C@@H]6O[C@H](CO)[C@@H](O[C@@H]7O[C@H](CO)[C@H](O)[C@H](O[C@@]8(C(=O)O)C[C@H](O)[C@@H](NC(C)=O)[C@@H]([C@@H](O)[C@H](O)CO)O8)[C@H]7O)[C@@H](O)[C@H]6O)cc5)c5ccc(NC(=O)CCOCCOCCNC(=O)C(N)CCC(=O)NCCCCCCO[C@@H]6O[C@H](CO)[C@@H](O[C@@H]7O[C@H](CO)[C@H](O)[C@H](O[C@@]8(C(=O)O)C[C@H](O)[C@@H](NC(C)=O)[C@@H]([C@@H](O)[C@H](O)CO)O8)[C@H]7O)[C@@H](O)[C@H]6O)cc5)cc4)O[C@@H]3CO)[C@@H]2O)(C(=O)O)C[C@@H]1O (some centres undefined),solubility,[1],Soluble
same,Activity,[2],67.2%
same,Activity,[3],56.6%
same,inhibition,[4],inactive
